The source made the active and inactive calls. No cut-off for these calls is given here.
Tests used:
[1] = species: Homo sapiens; test: Selectivity index, ratio of Ki for human recombinant 5-HT1A to Ki for human recombinant sigma1 receptor
[2] = species: Homo sapiens; test: Selectivity index, ratio of Ki for human recombinant 5-HT7A receptor to Ki for human recombinant sigma1 receptor
[3] = species: Homo sapiens; test: Selectivity index, ratio of Ki for human recombinant dopamine D4 receptor to Ki for human recombinant sigma1 receptor
Summary of the method: (§1)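 Both Ki values in each ratio come from NIMH Psychoactive Drug Screening Program radioligand binding. […] Other targets were given full binding curves, measured in triplicate, and Ki was taken from a sigmoidal curve fit. Some values were repeated in duplicate or triplicate independent experiments.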

[4] = species: Homo sapiens; test: Selectivity index, ratio of Ki for human recombinant 5-HT1B receptor to Ki for human recombinant sigma1 receptor
[5] = tested on: 661W; test: Cytoprotective activity in mouse 661W cells assessed as inhibition of t-BHP induced oxidative stress by measuring cell viability at 200 uM after 24 hrs by MTT assay (reference value: >50%); type: functional, cell-based
[6] = tested on: 661W; test: Cytoprotective activity in mouse 661W cells assessed as reduction in tBHP-induced ROS level at 30 uM after 2 hrs by […] fluorescent microscopic analysis; type: functional, cell-based
Summary of the method: (§2)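 661W cells seeded on coverslips for 18 h, then exposed 2 h to 55 μM tBHP with or without test agent or (+)-pentazocine. ROS are detected with CellROX green dye by epifluorescence, with DAPI marking nuclei. Fluorescence intensity is quantified as mean ± SD from three independent experiments, each run in duplicate.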

[7] = species: Homo sapiens; test: Selectivity index, ratio of Ki for human recombinant adrenergic Beta2 receptor to Ki for human recombinant sigma1 receptor; summary of the method: as §1
[8] = tested on: 661W; test: Cytoprotective activity in mouse 661W cells assessed as inhibition of t-BHP induced oxidative stress by measuring increase in cell viability at 30 uM after 24 hrs by MTT assay (Rvb < 50%); type: functional
[9] = tested on: 661W; test: Cytotoxicity against mouse 661W cells at 200 uM after 24 hrs by MTT assay; type: cell-based
Summary of the method: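 661W cells treated 24 h with test agent at 10, 30, 100 and 200 μM. Viability is measured by MTT and compared with nontreated cells.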

[10] = species: Homo sapiens; test: Selectivity index, ratio of Ki for human recombinant dopamine D2 receptor to Ki for human recombinant sigma1 receptor; summary of the method: as §1
[11] = tested on: 661W; test: Cytoprotective activity in mouse 661W cells assessed as inhibition of t-BHP induced oxidative stress by measuring in cell viability at 30 uM in presence of 10 uM of […] preincubated for 30 mins followed by compound addition and measured after 24 hrs by MTT assay; type: functional, cell-based
Summary of the method: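 Same 661W oxidative-stress setup: 55 μM tBHP for 24 h with test agent at 30 μM, plus the σ1 antagonist BD1063 at 10 μM. Viability is read by MTT.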

[12] = tested on: 661W; test: Cytoprotective activity in mouse 661W cells assessed as reduction in tBHP-induced ROS level at 10 to 30 uM after 2 hrs by […] fluorescent microscopic analysis; type: functional, cell-based; summary of the method: as §2
[13] = species: Homo sapiens; test: Selectivity index, ratio of Ki for human recombinant adrenergic Alpha2B receptor to Ki for human recombinant sigma1 receptor; summary of the method: as §1
[14] = species: Homo sapiens; test: Selectivity index, ratio of Ki for human recombinant histamine H2 receptor to Ki for human recombinant sigma1 receptor; summary of the method: as §1
[15] = species: Homo sapiens; test: Selectivity index, ratio of Ki for human recombinant 5-HT6 receptor to Ki for human recombinant sigma1 receptor
[16] = species: Homo sapiens; test: Selectivity index, ratio of Ki for human recombinant Muscarinic acetylcholine M4 receptor to Ki for human recombinant sigma1 receptor; summary of the method: as §1
[17] = Selectivity index, ratio of Ki for rat brain BZP receptor to Ki for human recombinant sigma1 receptor; summary of the method: as §1
[18] = species: Homo sapiens; test: Selectivity index, ratio of Ki for human recombinant 5-HT3 receptor to Ki for human recombinant sigma1 receptor
[19] = species: Homo sapiens; test: Selectivity index, ratio of Ki for human recombinant adrenergic Alpha1B receptor to Ki for human recombinant sigma1 receptor; summary of the method: as §1
[20] = species: Homo sapiens; test: Selectivity index, ratio of Ki for human recombinant Muscarinic acetylcholine M1 receptor to Ki for human recombinant sigma1 receptor; summary of the method: as §1
[21] = species: Homo sapiens; test: Selectivity index, ratio of Ki for human recombinant 5-HT2B receptor to Ki for human recombinant sigma1 receptor
[22] = species: Homo sapiens; test: Selectivity index, ratio of Ki for human recombinant adrenergic Beta1 receptor expressed in Flp-In CHO to Ki for human recombinant sigma1 receptor; summary of the method: as §1
[23] = species: Homo sapiens; test: Selectivity index, ratio of Ki for human recombinant NET receptor to Ki for human recombinant sigma1 receptor; summary of the method: as §1
[24] = species: Homo sapiens; test: Selectivity index, ratio of Ki for human recombinant 5-HT1D receptor to Ki for human recombinant sigma1 receptor
[25] = tested on: 661W; test: Cytoprotective activity in mouse 661W cells assessed as inhibition of t-BHP induced oxidative stress by measuring increase in cell viability after 24 hrs by MTT assay; type: functional, cell-based
[26] = species: Homo sapiens; test: Selectivity index, ratio of Ki for human recombinant adrenergic alpha1A receptor to Ki for human recombinant sigma1 receptor; summary of the method: as §1
[27] = species: Homo sapiens; test: Selectivity index, ratio of Ki for human recombinant dopamine D5 receptor to Ki for human recombinant sigma1 receptor; summary of the method: as §1
[28] = species: Homo sapiens; test: Selectivity index, ratio of Ki for human recombinant Muscarinic acetylcholine M2 receptor to Ki for human recombinant sigma1 receptor; summary of the method: as §1
[29] = species: Homo sapiens; test: Selectivity index, ratio of Ki for human recombinant Muscarinic acetylcholine M3 receptor to Ki for human recombinant sigma1 receptor; summary of the method: as §1
[30] = species: Homo sapiens; test: Selectivity index, ratio of Ki for human recombinant adrenergic Alpha2C receptor to Ki for human recombinant sigma1 receptor; summary of the method: as §1
[31] = Selectivity index, ratio of Ki for rat brain PBR receptor to Ki for human recombinant sigma1 receptor; summary of the method: as §1
[32] = species: Homo sapiens; test: Selectivity index, ratio of Ki for human recombinant 5-HT1E receptor to Ki for human recombinant sigma1 receptor
[33] = species: Homo sapiens; test: Selectivity index, ratio of Ki for human recombinant DOR receptor to Ki for human recombinant sigma1 receptor; summary of the method: as §1
[34] = species: Homo sapiens; test: Selectivity index, ratio of Ki for human recombinant dopamine D3 receptor to Ki for human recombinant sigma1 receptor; summary of the method: as §1
[35] = species: Homo sapiens; test: Selectivity index, ratio of Ki for human recombinant adrenergic Beta3 receptor to Ki for human recombinant sigma1 receptor; summary of the method: as §1
[36] = species: Homo sapiens; test: Selectivity index, ratio of Ki for human recombinant sigma2 receptor to Ki for human recombinant sigma1 receptor; summary of the method: as §1
[37] = species: Homo sapiens; test: Selectivity index, ratio of Ki for human recombinant 5-HT2C receptor to Ki for human recombinant sigma1 receptor
[38] = species: Rattus norvegicus; test: Displacement of [3H]-Flunitrazepam from BZP receptor in rat brain at 10 uM after 90 mins by microbeta scintillation counting method; type: tissue-based
Summary of the method: (§3)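 Radioligand binding run by the NIMH Psychoactive Drug Screening Program. […] Otherwise Ki comes from sigmoidal curve fits of triplicate measurements in a single experiment, or is averaged over repeated experiments each run in triplicate.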

[39] = molecular target: Alpha-2A adrenergic receptor (Homo sapiens) (UniProt P08913); test: Displacement of [3H]-Rauwolscine from human recombinant adrenergic Alpha2A receptor expressed in stable MDCK cells at 10 uM after 90 mins by microbeta scintillation counting method relative to control; type: cell-based
Sequence of Alpha-2A adrenergic receptor (Homo sapiens) (P08913 whole entry): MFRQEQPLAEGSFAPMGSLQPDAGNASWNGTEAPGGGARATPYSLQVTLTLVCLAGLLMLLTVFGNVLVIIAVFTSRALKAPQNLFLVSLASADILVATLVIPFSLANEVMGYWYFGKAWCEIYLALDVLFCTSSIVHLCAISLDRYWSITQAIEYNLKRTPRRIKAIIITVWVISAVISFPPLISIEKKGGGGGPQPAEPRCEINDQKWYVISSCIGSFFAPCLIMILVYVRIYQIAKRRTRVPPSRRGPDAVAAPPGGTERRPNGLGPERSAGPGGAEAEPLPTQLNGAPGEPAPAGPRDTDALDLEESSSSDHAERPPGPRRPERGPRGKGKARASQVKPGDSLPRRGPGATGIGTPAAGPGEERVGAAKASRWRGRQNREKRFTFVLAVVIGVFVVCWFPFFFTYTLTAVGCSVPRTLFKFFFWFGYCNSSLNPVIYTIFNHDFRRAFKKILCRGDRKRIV

[40] = molecular target: Beta-2 adrenergic receptor (Homo sapiens, UniProt P07550); test: Displacement of [3H]-CGP12177 from human recombinant adrenergic Beta2 receptor expressed in Flp-In HEK cells at 10 uM after 90 mins by microbeta scintillation counting method relative to control; type: cell-based; summary of the method: as §3
Sequence of Beta-2 adrenergic receptor (P07550 whole entry, looked up): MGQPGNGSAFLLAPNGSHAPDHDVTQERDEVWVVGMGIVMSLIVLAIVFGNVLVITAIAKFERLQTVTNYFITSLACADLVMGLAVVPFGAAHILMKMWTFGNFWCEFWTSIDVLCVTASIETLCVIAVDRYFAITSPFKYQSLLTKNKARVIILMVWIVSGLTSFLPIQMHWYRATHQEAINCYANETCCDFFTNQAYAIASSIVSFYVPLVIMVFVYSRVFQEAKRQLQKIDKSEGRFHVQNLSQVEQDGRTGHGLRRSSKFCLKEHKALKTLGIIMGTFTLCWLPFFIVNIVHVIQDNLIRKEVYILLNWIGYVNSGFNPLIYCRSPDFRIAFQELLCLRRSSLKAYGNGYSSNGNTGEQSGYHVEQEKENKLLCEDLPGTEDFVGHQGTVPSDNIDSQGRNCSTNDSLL

COc1cc(OC)c2c(c1)OC[C@@]1(C)NCC[C@@H]21 (racemic)
Ratio Ki [1]: > 20 | Ratio Ki [2]: > 20 | Ratio Ki [3]: > 20 | Ratio Ki [4]: > 20 | Activity [5]: inactive | inhibition [6]: Active | Ratio Ki [7]: > 20 | Activity [8]: >80% | Activity [9]: Non-Toxic | Ratio Ki [10]: > 20 | Activity [11]: inactive | inhibition [12]: Active | Ratio Ki [13]: > 20 | Ratio Ki [14]: > 20 | Ratio Ki [15]: > 20 | Ratio Ki [16]: > 20 | Ratio Ki [17]: > 20 | Ratio Ki [18]: > 20 | Ratio Ki [19]: > 20 | Ratio Ki [20]: > 20 | Ratio Ki [21]: > 5 | Ratio Ki [22]: > 20 | Ratio Ki [23]: > 20 | Ratio Ki [24]: > 20 | Activity [25]: Dose-dependent effect | Ratio Ki [26]: > 20 | Ratio Ki [27]: > 20 | Ratio Ki [28]: > 20 | Ratio Ki [29]: > 20 | Ratio Ki [30]: > 20 | Ratio Ki [31]: > 20 | Ratio Ki [32]: > 20 | Ratio Ki [33]: > 20 | Ratio Ki [34]: > 20 | Ratio Ki [35]: > 20 | Ratio Ki [36]: > 200 | Ratio Ki [37]: > 20

CC[C@H]1c2cc(C)ccc2OC[C@@]1(C)N (racemic)
inhibition [38]: < 50% | inhibition [39]: < 50% | inhibition [40]: < 50%
